{"source": "ChEMBL document CHEMBL2424567", "about": "“Hybrid peptides endomorphin-2/DAMGO: design, synthesis and biological evaluation” (Eur J Med Chem, 2013)", "key": {"[1]": {"target": "Delta-type opioid receptor (Rattus norvegicus, UniProt P33533)", "sequence (P33533 whole entry)": "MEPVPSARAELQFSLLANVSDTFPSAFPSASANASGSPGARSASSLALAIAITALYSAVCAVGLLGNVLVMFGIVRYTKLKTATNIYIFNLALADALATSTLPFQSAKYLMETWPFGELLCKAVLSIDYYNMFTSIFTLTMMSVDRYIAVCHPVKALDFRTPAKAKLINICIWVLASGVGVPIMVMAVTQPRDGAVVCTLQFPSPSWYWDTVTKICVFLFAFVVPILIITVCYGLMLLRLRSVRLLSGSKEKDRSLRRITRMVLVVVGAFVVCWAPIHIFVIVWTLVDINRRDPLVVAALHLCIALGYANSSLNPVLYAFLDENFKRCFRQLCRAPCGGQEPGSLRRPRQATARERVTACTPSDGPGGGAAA", "assay": "Displacement of [3H]Ile5,6deltorphin-2 from delta opioid receptor in Wistar rat brain membranes by liquid scintillation counting", "assay_type": "cell membranes, Membrane"}, "Mus musculus [2]": {"test_system": "Mus musculus", "assay": "Antinociceptive effect in icv dosed CD1 mouse assessed as increase in tail-flick latency period by tail flick test", "assay_type": "functional", "procedure,_shortened": "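Male CD-1 mice (25–30 g) given i.c.v. injection under light isoflurane (2 mm caudal/2 mm lateral of bregma, 3 mm deep, 5 µL), various doses. Radiant infrared heat focused 3–4 cm from tail tip; withdrawal latency with 15 s cut-off. Baseline is the mean of three readings 15 min apart; readings at 5–30 min. Result as %MPE; AD50 with 95% confidence limits by graded dose–response.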"}, "Mus musculus [3]": {"test_system": "Mus musculus", "assay": "Analgesic activity in icv dosed CD1 mouse assessed as inhibition of heat-induced jumping behaviour after 5 to 30 mins by hot plate method", "assay_type": "functional", "procedure,_shortened": "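Male CD-1 mice (25–30 g), lightly isoflurane-anaesthetised, injected i.c.v. 2 mm caudal and 2 mm lateral of bregma, 3 mm depth, 5 µL; various doses. Plate held at 55.0 ± 0.1 °C; latency to paw licking or jumping, 60 s cut-off. Baseline is the mean of three readings 15 min apart; readings at 5, 10, 15, 20 and 30 min. Result as %MPE; AD50 with 95% confidence limits by graded dose–response.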"}, "Mu-type opioid receptor": {"target": "Mu-type opioid receptor (Rattus norvegicus, UniProt P33535)", "sequence (P33535 whole entry)": "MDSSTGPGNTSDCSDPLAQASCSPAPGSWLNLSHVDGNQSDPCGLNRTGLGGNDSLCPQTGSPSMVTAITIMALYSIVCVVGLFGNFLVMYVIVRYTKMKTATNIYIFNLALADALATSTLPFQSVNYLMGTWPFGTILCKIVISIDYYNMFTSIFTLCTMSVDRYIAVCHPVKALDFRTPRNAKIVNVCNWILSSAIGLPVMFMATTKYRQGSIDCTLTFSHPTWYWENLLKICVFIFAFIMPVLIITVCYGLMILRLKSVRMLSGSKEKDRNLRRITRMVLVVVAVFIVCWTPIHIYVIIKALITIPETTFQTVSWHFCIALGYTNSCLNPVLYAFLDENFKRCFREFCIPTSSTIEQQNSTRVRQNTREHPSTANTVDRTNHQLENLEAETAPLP", "assay": "Displacement of [3H]DAMGO from mu opioid receptor in Wistar rat brain membranes by liquid scintillation counting", "assay_type": "cell membranes, Membrane"}, "Rattus norvegicus": {"species_on_record": "Rattus norvegicus", "assay": "Selectivity ratio of Ki for delta opioid receptor in Wistar rat brain membranes to Ki for mu opioid receptor in Wistar rat brain membranes", "assay_type": "cell membranes", "settings": "Membrane", "procedure,_shortened": "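Washed Wistar rat brain membranes (0.2–0.4 mg/ml protein) incubated 30 min at 25 °C in 50 mM Tris-HCl pH 7.4 with BSA, captopril, bestatin and phosphoramidon (1 µM each). Radioligands were [3H]DAMGO (0.9–1.2 nM, μ) or [3H]Ile5,6-deltorphin-2 (0.8–1.3 nM, δ); competitor at 10^-11–10^-5 M; nonspecific binding with 10 µM naloxone. Filtration and scintillation counting; Ki by Cheng–Prusoff; δ/μ Ki ratio.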"}, "[4]": {"assay": "Half life in human plasma at 100 ug/mL", "assay_type": "ADME, cell-free", "procedure,_shortened": "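Thawed human plasma spiked with compound in DMSO to 100 µg/mL final, incubated at 37 °C. Samples taken at set times were quenched with 5% ZnSO4/MeOH/ACN (5:3:2), centrifuged, and the supernatant analysed by reversed-phase HPLC-UV (275 or 254 nm). Calibration range 10–100 µg/mL. Three independent experiments.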"}}, "note": "Active and inactive are the calls of the source. Non-standard residues stand in square brackets, D forms with d. Residues, ends and D or L forms follow the SMILES beside them. *: point of attachment. NHCH2CH2OH = OCCN*; Sar = CNCC(=O)O", "data": [{"smiles": "CN(C(=O)[C@@H]1CCCN1C(=O)[C@@H](N)Cc1ccc(O)cc1)[C@@H](Cc1ccccc1)C(=O)N[C@@H](Cc1ccccc1)C(=O)NCCO.O=C(O)C(F)(F)F", "values": [{"measurement": "Ki", "setting": "[1]", "result": "> 10", "unit": "µM"}, {"measurement": "AD50", "setting": "Mus musculus [2]", "result": 3.03, "unit": "nmol"}, {"measurement": "AD50", "setting": "Mus musculus [3]", "result": 9.6, "unit": "nmol"}, {"measurement": "Ki", "setting": "Mu-type opioid receptor", "result": 0.155, "unit": "µM"}]}, {"smiles": "CN(C(=O)[C@H](Cc1ccccc1)NC(=O)[C@@H]1CCCN1C(=O)[C@@H](N)Cc1ccc(O)cc1)[C@@H](Cc1ccccc1)C(=O)NCCO.O=C(O)C(F)(F)F", "values": [{"measurement": "Ki", "setting": "[1]", "result": 3.86, "unit": "µM"}, {"measurement": "AD50", "setting": "Mus musculus [2]", "result": 5.56, "unit": "nmol"}, {"measurement": "Ratio Ki", "setting": "Rattus norvegicus", "result": 17.2}, {"measurement": "AD50", "setting": "Mus musculus [3]", "result": 9.44, "unit": "nmol"}, {"measurement": "Ki", "setting": "Mu-type opioid receptor", "result": 0.224, "unit": "µM"}]}, {"smiles": "CC[C@H](C)[C@H](NC(=O)[C@H](CCC(=O)O)NC(=O)[C@H](Cc1ccccc1)NC(=O)[C@H](C)NC(=O)[C@@H](N)Cc1ccc(O)cc1)C(=O)N[C@H](C(=O)NCC(N)=O)[C@@H](C)CC", "values": [{"measurement": "Ki", "setting": "Mu-type opioid receptor", "result": "> 10", "unit": "µM"}]}, {"smiles": "NC(=O)[C@H](Cc1ccccc1)NC(=O)[C@H](Cc1ccccc1)NC(=O)[C@@H]1CCCN1C(=O)[C@@H](N)Cc1ccc(O)cc1", "note": "[ENDOMORPHIN 2]", "values": [{"measurement": "AD50", "setting": "Mus musculus [2]", "result": 1.49, "unit": "nmol"}, {"measurement": "AD50", "setting": "Mus musculus [3]", "result": 2.29, "unit": "nmol"}]}, {"smiles": "C[C@@H](NC(=O)[C@@H](N)Cc1ccc(O)cc1)C(=O)NCC(=O)N(C)[C@@H](Cc1ccccc1)C(=O)NCCO", "note": "[DAMGO]", "values": [{"measurement": "Ki", "setting": "[1]", "result": "> 10", "unit": "µM"}]}, {"smiles": "CN(C(=O)[C@H](Cc1ccccc1)N(C)C(=O)[C@@H]1CCCN1C(=O)[C@@H](N)Cc1ccc(O)cc1)[C@@H](Cc1ccccc1)C(=O)NCCO.O=C(O)C(F)(F)F", "values": [{"measurement": "Ki", "setting": "[1]", "result": 6.4, "unit": "µM"}, {"measurement": "AD50", "setting": "Mus musculus [2]", "result": 2.65, "unit": "nmol"}, {"measurement": "Ratio Ki", "setting": "Rattus norvegicus", "result": 188}, {"measurement": "half-life at 100 ug/mL", "setting": "[4]", "result": 40, "unit": "min"}, {"measurement": "AD50", "setting": "Mus musculus [3]", "result": 3.77, "unit": "nmol"}, {"measurement": "Ki", "setting": "Mu-type opioid receptor", "result": 0.034, "unit": "µM"}]}, {"smiles": "N[C@@H](Cc1ccc(O)cc1)C(=O)N1CCC[C@H]1C(=O)N[C@@H](Cc1ccccc1)C(=O)N[C@@H](Cc1ccccc1)C(=O)NCCO.O=C(O)C(F)(F)F", "values": [{"measurement": "Ki", "setting": "[1]", "result": 0.799, "unit": "µM"}, {"measurement": "AD50", "setting": "Mus musculus [2]", "result": 3.44, "unit": "nmol"}, {"measurement": "Ratio Ki", "setting": "Rattus norvegicus", "result": 8.9}, {"measurement": "AD50", "setting": "Mus musculus [3]", "result": 6.66, "unit": "nmol"}, {"measurement": "Ki", "setting": "Mu-type opioid receptor", "result": 0.09, "unit": "µM"}]}, {"smiles": "CN(CC(=O)N[C@@H](Cc1ccccc1)C(=O)NCCO)C(=O)[C@@H]1CCCN1C(=O)[C@@H](N)Cc1ccc(O)cc1", "note": "(H-YP[Sar]F-NHCH2CH2OH)", "values": [{"measurement": "Ki", "setting": "[1]", "result": "> 10", "unit": "µM"}, {"measurement": "AD50", "setting": "Mus musculus [2]", "result": "inactive"}, {"measurement": "AD50", "setting": "Mus musculus [3]", "result": "inactive"}, {"measurement": "Ki", "setting": "Mu-type opioid receptor", "result": "> 10", "unit": "µM"}]}]}
